Results: ChEMBL document CHEMBL1811869, “Tigliane-type diterpenoid glycosides from Euphorbia fischeriana” (J Nat Prod, 2011)

Assays:
[1] = tested on: Human immunodeficiency virus 1; experiment: Antiviral activity against Human immunodeficiency virus 1 infected in human C8166 cells assessed as inhibition of virus-induced cytopathic effect; assay type: functional, organism-based; settings: Human immunodeficiency virus 1, C8166
In short: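 HIV-1 cytopathic-effect inhibition assay in C8166 cells, with EC50 derived. Zidovudine (AZT) run as the positive-control drug.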

[2] = Therapeutic index, ratio of CC50 for C8166 cells to EC50 for Human immunodeficiency virus 1; assay type: cell-based; settings: read-out: Ratio CC50/EC50
[3] = Cytotoxicity against human C8166 cells by MTT assay; assay type: cell-based
In short: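 C8166 cell viability read by MTT method, with CC50 derived.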

Structure (SMILES)	EC50 [1]	selectivity ratio [2]	CC50 [3]
CC(=O)O[C@@]12C[C@@H](C)[C@@]3(O)[C@@H](C=C(CO[C@@H]4O[C@H](CO)[C@@H](O)[C@H](O)[C@H]4O)C[C@]4(O)C(=O)C(C)=C[C@@H]34)[C@@H]1C2(C)C [FISCHEROSIDES A]	170 nM	> 2.12	> 360 nM
CC(=O)O[C@@]12C[C@@H](C)[C@@]3(O)[C@@H](C=C(CO)C[C@]4(O)C(=O)C(C)=C[C@@H]34)[C@@H]1C2(C)C [PROSTRATIN]	0.06 nM	> 8500	> 510 nM
Cc1cn([C@H]2C[C@H](N=[N+]=[N-])[C@@H](CO)O2)c(=O)[nH]c1=O [ZIDOVUDINE]		1.02e+06	4070 nM

Now from value to compound, other results behind:

EC50 [1]	Structure (SMILES)	selectivity ratio [2]	CC50 [3]
0.3 nM	CC(=O)OCC1=C[C@H]2[C@@H]3C(C)(C)[C@]3(OC(C)=O)C[C@@H](C)[C@]2(O)[C@@H]2C=C(C)C(=O)[C@@]2(O)C1	> 367	110 nM
70 nM	CC(=O)O[C@@]12C[C@@H](C)[C@@]3(O)[C@@H](C=C(CO[C@@H]4O[C@H](COC(=O)c5cc(O)c(O)c(O)c5)[C@@H](O)[C@H](O)[C@H]4O)C[C@]4(O)C(=O)C(C)=C[C@@H]34)[C@@H]1C2(C)C [FISCHEROSIDES B]	> 4	> 280 nM
20 nM	CC(=O)O[C@@]12[C@H](O)[C@@H](C)[C@@]3(O)[C@@H](C=C(CO[C@@H]4O[C@H](CO)[C@@H](O)[C@H](O)[C@H]4O)C[C@]4(O)C(=O)C(C)=C[C@@H]34)[C@@H]1C2(C)C [FISCHEROSIDES C]	> 17.5	> 350 nM
